ChEMBL document CHEMBL3396991 (Eur J Med Chem, 2015)

Key:
[1] = target: Kappa-type opioid receptor (Homo sapiens, UniProt P41145); assay: Antagonist activity at kappa opioid receptor (unknown origin)
Homo sapiens [2] = species: Homo sapiens; assay: Selectivity ratio of Ki for mu opioid receptor (unknown origin) to Ki for kappa opioid receptor (unknown origin)
Summary of the method: (§1)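 Ratio of two Ki values from radioligand displacement. KOR: rat recombinant receptor in CHO cells, [³H]U69593 (1 nM), 60 min. MOR: human recombinant receptor in HEK cells, [³H]diprenorphine (0.4 nM), 120 min. Both in 50 mM Tris pH 7.4 at room temperature with eight test concentrations. Ki is the mean ± SD of at least three experiments.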

Homo sapiens [3] = species: Homo sapiens; assay: Selectivity ratio of Ki for delta opioid receptor (unknown origin) to Ki for kappa opioid receptor (unknown origin)
Summary of the method: as §1, with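 “DOR:” for “MOR:”, “receptor, [³H]DADLE (0.5” for “receptor in HEK cells, [³H]diprenorphine (0.4”, “three independent” for “three”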

[4] = target: Kappa-type opioid receptor (Rattus norvegicus, UniProt P34975); assay: Displacement of [3H]U69593 from rat recombinant kappa opioid receptor expressed in CHO cells after 60 mins; assay type: cell-based
Mu-type opioid receptor = Mu-type opioid receptor (Homo sapiens, UniProt P35372); assay: Displacement of [3H]diprenorphine from human recombinant mu opioid receptor expressed in HEK cells after 60 mins; assay type: cell-based, HEK293
[5] = target: Delta-type opioid receptor (Homo sapiens, UniProt P41143); assay: Displacement of [3H]DADLE from human recombinant delta opioid receptor expressed in HEK cells after 60 mins; assay type: cell-based, HEK293
[6] = Selectivity ratio of Ki for human recombinant mu opioid receptor to Ki for rat recombinant kappa opioid receptor
[7] = Selectivity ratio of Ki for human recombinant delta opioid receptor to Ki for rat recombinant kappa opioid receptor
Summary of the method: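 Ratio of DOR Ki to KOR Ki. […] Both assays in 50 mM Tris pH 7.4 at room temperature, eight concentrations.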

Chain of Delta-type opioid receptor (P41143 whole entry): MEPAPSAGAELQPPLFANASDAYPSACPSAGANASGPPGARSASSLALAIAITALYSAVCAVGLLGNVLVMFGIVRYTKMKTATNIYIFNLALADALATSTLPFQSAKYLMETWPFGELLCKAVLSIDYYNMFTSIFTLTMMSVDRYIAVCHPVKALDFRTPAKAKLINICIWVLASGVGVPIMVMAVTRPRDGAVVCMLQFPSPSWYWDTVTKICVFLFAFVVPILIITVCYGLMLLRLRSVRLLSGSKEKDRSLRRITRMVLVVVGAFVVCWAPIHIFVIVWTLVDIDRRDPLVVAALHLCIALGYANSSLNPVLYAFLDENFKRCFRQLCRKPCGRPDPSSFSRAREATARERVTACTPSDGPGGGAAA
Chain of Mu-type opioid receptor (P35372 whole entry): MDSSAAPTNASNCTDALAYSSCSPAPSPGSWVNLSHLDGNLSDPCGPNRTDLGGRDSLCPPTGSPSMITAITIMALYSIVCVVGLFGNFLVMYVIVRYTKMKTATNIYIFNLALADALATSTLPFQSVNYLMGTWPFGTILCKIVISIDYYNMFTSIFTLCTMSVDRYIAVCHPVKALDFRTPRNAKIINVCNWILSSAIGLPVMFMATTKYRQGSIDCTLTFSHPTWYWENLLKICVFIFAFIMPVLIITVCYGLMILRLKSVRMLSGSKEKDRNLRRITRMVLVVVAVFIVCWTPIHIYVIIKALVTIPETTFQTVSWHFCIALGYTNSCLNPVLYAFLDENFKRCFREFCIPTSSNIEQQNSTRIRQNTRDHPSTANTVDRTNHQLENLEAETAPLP
Chain of Kappa-type opioid receptor (Rattus norvegicus, UniProt P34975) (P34975 whole entry): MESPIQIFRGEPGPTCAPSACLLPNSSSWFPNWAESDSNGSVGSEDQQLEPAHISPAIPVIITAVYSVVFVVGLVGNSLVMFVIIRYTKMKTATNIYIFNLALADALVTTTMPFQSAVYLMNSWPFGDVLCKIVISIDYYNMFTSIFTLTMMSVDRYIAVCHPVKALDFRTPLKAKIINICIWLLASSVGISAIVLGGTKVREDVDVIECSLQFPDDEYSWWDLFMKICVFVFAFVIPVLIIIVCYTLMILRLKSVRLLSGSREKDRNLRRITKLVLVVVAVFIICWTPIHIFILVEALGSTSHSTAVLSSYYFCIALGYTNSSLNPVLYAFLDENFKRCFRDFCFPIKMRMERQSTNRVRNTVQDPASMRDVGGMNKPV
Chain of Kappa-type opioid receptor (Homo sapiens, UniProt P41145) (P41145 whole entry): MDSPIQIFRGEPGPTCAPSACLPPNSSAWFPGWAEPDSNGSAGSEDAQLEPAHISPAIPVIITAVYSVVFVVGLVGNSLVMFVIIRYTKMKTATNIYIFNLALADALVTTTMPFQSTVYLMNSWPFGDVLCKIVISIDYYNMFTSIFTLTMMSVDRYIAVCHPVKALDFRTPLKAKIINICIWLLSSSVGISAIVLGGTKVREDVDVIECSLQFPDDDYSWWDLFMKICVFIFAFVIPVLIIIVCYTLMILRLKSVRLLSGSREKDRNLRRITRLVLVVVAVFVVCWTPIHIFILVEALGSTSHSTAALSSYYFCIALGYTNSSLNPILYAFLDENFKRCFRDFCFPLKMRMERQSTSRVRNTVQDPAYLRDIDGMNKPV

**Q.** Which Ki [1] does the source give for `Cc1cc(C)cc([C@@H]2CCCN2Cc2ccc(Oc3ccc(C(N)=O)cc3F)cc2)c1` [ATICAPRANT] here?
**A.** 0.8 nM

**Q.** And the Ratio Ki (Homo sapiens [2])?
**A.** 30

**Q.** And the Ratio Ki (Homo sapiens [3])?
**A.** 194

**Q.** Which results are given for `CC(C)[C@@H](CN1CC[C@@](C)(c2cccc(O)c2)[C@@H](C)C1)NC(=O)[C@H]1Cc2ccc(OCCCF)cc2CN1`?
**A.** Ki [4]: 8.19 nM; Ki (Mu-type opioid receptor): 57.5 nM; Ki [5]: 72.9 nM; Ratio Ki [6]: 7; Ratio Ki [7]: 8.9

**Q.** What does the source list for `CC(C)[C@@H](CN1CC[C@@](C)(c2cccc(O)c2)[C@@H](C)C1)NC(=O)[C@H]1Cc2ccc(O)cc2CN1CCF`?
**A.** Ki [4]: 5.51 nM; Ki (Mu-type opioid receptor): 13.2 nM; Ki [5]: 72.8 nM; Ratio Ki [6]: 2.4; Ratio Ki [7]: 13.2

**Q.** For `CC(C)[C@@H](CN1CC[C@@](C)(c2cccc(O)c2)[C@@H](C)C1)NC(=O)[C@H]1Cc2ccc(O)cc2CN1` [JDTIC], which Ki [4] is on record?
**A.** 0.32 nM

**Q.** For `CC(C)[C@@H](CN1CC[C@@](C)(c2cccc(O)c2)[C@@H](C)C1)NC(=O)[C@H]1Cc2ccc(O)cc2CN1CCCF`, which Ki [4] is on record?
**A.** 1.62 nM

**Q.** What about the Ki (Mu-type opioid receptor) of the same molecule?
**A.** 19.6 nM

**Q.** What about the Ki [5] of the same molecule?
**A.** 254 nM

**Q.** And the Ratio Ki [6]?
**A.** 12.2

**Q.** What about the Ratio Ki [7] of the same molecule?
**A.** 159

**Q.** Which Ki [4] does the source give for `CC(C)[C@@H](CN1CC[C@@](C)(c2cccc(O)c2)[C@@H](C)C1)NC(=O)[C@H]1Cc2ccc(OCCF)cc2CN1` here?
**A.** 24 nM

**Q.** What about the Ki (Mu-type opioid receptor) of the same molecule?
**A.** 63.1 nM

**Q.** And the Ki [5]?
**A.** 81.3 nM

**Q.** And the Ratio Ki [6]?
**A.** 2.6

**Q.** What about the Ratio Ki [7] of the same molecule?
**A.** 3.4
